# Data: PubChem BioAssay AID652011 (Sanford-Burnham Center for Chemical Genomics, 2013)
# Where “and” joins values, the source holds several entries; their conditions need not be identical. Identical values can stand only once.
# Biological target: Hypoxia-inducible factor 1-alpha (Homo sapiens) (UniProt Q16665)
# Assay: HIF reporter inhibition across pancreatic and renal lines – cell-based, luminescence, MIAPaCa-2, 786-0, panel, SAR follow-up (AID 652011)
# Conditions: MIAPaCa-2/PANC HIF reporter, luciferase luminescence, desferoxamine, overnight, HIF1a, run 2; at 99 µM (top of the series)
# Procedure, shortened: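 Also added: desferoxamine added before compound. Dosing: compounds from 10 mM and 0.3125 mM stocks, 1% DMSO final. Timing: overnight seeding and compound exposure, 37 °C, 5% CO2, 10-min detection. Detection: luciferase luminescence with One-Glo reagent.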
# Hypoxia-inducible factor 1-alpha (Homo sapiens), sequence (Q16665 whole entry, looked up): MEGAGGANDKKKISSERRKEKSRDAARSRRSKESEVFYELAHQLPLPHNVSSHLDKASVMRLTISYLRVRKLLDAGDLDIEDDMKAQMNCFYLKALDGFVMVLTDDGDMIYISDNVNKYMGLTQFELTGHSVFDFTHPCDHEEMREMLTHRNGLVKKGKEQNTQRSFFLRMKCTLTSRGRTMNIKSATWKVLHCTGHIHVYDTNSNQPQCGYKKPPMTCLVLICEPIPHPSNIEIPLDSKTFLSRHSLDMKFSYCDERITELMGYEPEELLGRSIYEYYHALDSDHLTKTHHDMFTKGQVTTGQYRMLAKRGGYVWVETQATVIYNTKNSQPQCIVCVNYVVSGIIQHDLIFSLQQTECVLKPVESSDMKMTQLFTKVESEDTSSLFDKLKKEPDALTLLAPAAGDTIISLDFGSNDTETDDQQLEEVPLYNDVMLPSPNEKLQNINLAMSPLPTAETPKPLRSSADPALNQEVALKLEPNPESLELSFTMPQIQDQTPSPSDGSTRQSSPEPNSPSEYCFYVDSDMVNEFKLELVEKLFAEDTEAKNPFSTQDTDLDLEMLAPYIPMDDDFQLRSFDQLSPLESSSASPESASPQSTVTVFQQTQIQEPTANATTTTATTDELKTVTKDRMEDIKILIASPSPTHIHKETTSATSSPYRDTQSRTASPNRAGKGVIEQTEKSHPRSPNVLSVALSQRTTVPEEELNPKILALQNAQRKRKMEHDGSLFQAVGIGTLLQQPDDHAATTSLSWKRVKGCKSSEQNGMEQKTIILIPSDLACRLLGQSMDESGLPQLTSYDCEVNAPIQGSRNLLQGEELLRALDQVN
row,SMILES,inhibition
1,CNC(=O)CCc1nc(-c2ccccc2)no1,-20.8% and 17.9%
2,COc1ccccc1NC(=O)CCc1nc(-c2ccc(C(C)(C)C)cc2)no1,81.3%
3,CCC(C)NC(=O)CCc1nc(-c2ccccc2)no1 (stereo not given),-19.7%
4,CC(C)(C)c1ccc(-c2noc(CCC(=O)Nc3ccccc3)n2)cc1,60.5%
5,CCNC(=O)CCc1nc(-c2ccc(OCC)cc2)no1,-42.2%
6,CCNC(=O)CCc1nc(-c2ccccc2C)no1,-28.2%
7,CCc1ccc(-c2noc(CCC(=O)NC(C)CC)n2)cc1 (stereo not given),-24.3%
8,CCNC(=O)CCc1nc(-c2c(Cl)cccc2Cl)no1,28.8%
9,CCC(C)NC(=O)CCc1nc(-c2ccc(C(C)C)cc2)no1 (stereo not given),-0.644%
10,CC(C)(C)c1ccc(-c2noc(CCC(=O)Nc3cccnc3)n2)cc1,85.6%
11,CCCCc1ccc(-c2noc(CCC(=O)NC)n2)cc1,9.8%
12,CC(C)(C)c1ccc(-c2noc(CCC(=O)N3CCCCC3)n2)cc1,103%
13,CCc1ccc(-c2noc(CCC(=O)NC3CC3)n2)cc1,-49.4%
14,CNC(=O)CCc1nc(-c2ccc(C(C)(C)C)cc2)no1,18.4%
15,CCOc1ccc(-c2noc(CCC(=O)O)n2)cc1,70.3%
16,CC(C)CNC(=O)CCc1nc(-c2ccc(C(C)(C)C)cc2)no1,2.19%
17,COc1cccc(NC(=O)CCc2nc(-c3ccc(C(C)(C)C)cc3)no2)c1,81.2%
18,CC(C)(C)c1ccc(-c2noc(CCC(=O)NCc3ccco3)n2)cc1,93.7% and 85.5%
19,O=C(CCc1nc(-c2ccccc2)no1)NC1CC1,-23.4%
20,CNC(=O)CCc1nc(-c2ccc(C)cc2)no1,20.3%
21,CNC(=O)CCc1nc(-c2ccc(C(C)C)cc2)no1,-35.5%
22,CC(C)(C)c1ccc(-c2noc(CCC(=O)N3CCOCC3)n2)cc1,-1.55%
23,CC(C)(C)c1ccc(-c2noc(CCC(=O)NC3CCC3)n2)cc1,54.4%
24,CC(C)c1ccc(-c2noc(CCC(=O)NC3CC3)n2)cc1,-9.97%
25,CC(C)(C)NC(=O)CCc1nc(-c2ccccc2)no1,-36.5%
26,CCCNC(=O)CCc1nc(-c2ccc(C(C)(C)C)cc2)no1,9.39%
27,CCNC(=O)CCc1nc(-c2ccccc2)no1,-23.4%
28,CC(C)c1ccc(-c2noc(CCC(=O)NC(C)(C)C)n2)cc1,38.8%
29,O=C(O)CCc1nc(-c2ccccc2)no1,16.7%
30,CNC(=O)CCc1nc(-c2ccc(Cl)cc2)no1,-33.8%
